Laboratory results taken from ChEMBL document CHEMBL4689842, “EUbOPEN Chemogenomics Library wave 1” (2021).
Values joined by “and” are separate entries in the source; they are usually repeats but may differ in a detail not shown here. Equal values may be shown once.

Tested on: Fibroblast
Assay: Multiplex assay against human fibroblast
Format: toxicity, cell-based
Conditions: 10 µM, compound concentration 10 uM
In short: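 With compound added, live cells were imaged on a CQ1 microscope at 37°C and 5% CO2; staining with Hoechst33342, BioTracker Green Microtubule Cytoskeleton Dye, MitoTracker Red and Annexin V Alexa Fluor 680 had been done at seeding. The CellPathfinder machine-learning gating scheme split cells into Hoechst high-intensity objects or normal cells, normal cells into healthy, pyknosed or fragmented nuclei, and pyknosed cells into mitotic or apoptotic. The tubulin, mitochondrial-mass and membrane-permeability phenotypes are per cents of healthy-nucleus cells.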

| SMILES | Population Apoptotic (%) (12 h, replicate 1) | Population Fragmented Nuclei (%) (12 h, replicate 1) | Population Healthy Nuclei (%) (12 h, replicate 1) | Population Hoechst High Intensity Objects (%) (12 h, replicate 1) | Population Membrane Permeable-Phenotype (%) (12 h, replicate 1) | Population Mitotic Cells (%) (12 h, replicate 1) | Population Normal (%) (12 h, replicate 1) | Population Pyknosed Nuclei (%) (12 h, replicate 1) | Total Cell Count (12 h, replicate 1) | Population Apoptotic (%) (12 h, replicate 2) | Population Fragmented Nuclei (%) (12 h, replicate 2) | Population Healthy Nuclei (%) (12 h, replicate 2) | Population Hoechst High Intensity Objects (%) (12 h, replicate 2) | Population Membrane Permeable-Phenotype (%) (12 h, replicate 2) | Population Mitochondria Different-Phenotype (%) (12 h, replicate 2) | Population Normal (%) (12 h, replicate 2) | Population Pyknosed Nuclei (%) (12 h, replicate 2) | Population Tubulin-Different-Phenotype (%) (12 h, replicate 2) | Total Cell Count (12 h, replicate 2) | Population Apoptotic (%) (24 h, replicate 1) | further results |
| --- | --- | --- | --- | --- | --- | --- | --- | --- | --- | --- | --- | --- | --- | --- | --- | --- | --- | --- | --- | --- | --- |
| CN(C)c1ncnc(-c2ccc3nc(Nc4cc(CN5CCN(C(=O)CC(F)(F)F)CC5)ccn4)[nH]c3c2)c1Cl [BAY-440] | 72% and 67% | 31% and 20% | 51% and 62% | 10% and 13% | 29% and 17% | 27% and 32% | 89% and 86% | 17% | 282 and 187 | 83% and 50% | 48% and 40% | 41% and 50% | 24% and 35% | 25% and 18% | 33% and 18% | 75% and 64% | 10% and 9% | 50% and 86% | 77 and 68 | 58% and 50% | Population Mitochondria Different-Phenotype (%) (12 h, replicate 1): 6% and 3%; Population Fragmented Nuclei (%) (24 h, replicate 1): 31% and 22%; Population Healthy Nuclei (%) (24 h, replicate 1): 55% and 67%; Population Hoechst High Intensity Objects (%) (24 h, replicate 1): 14% and 11%; Population Membrane Permeable-Phenotype (%) (24 h, replicate 1): 18% and 10%; Population Mitochondria Different-Phenotype (%) (24 h, replicate 1): 7% and 0%; Population Mitotic Cells (%) (24 h, replicate 1): 41% and 50%; Population Normal (%) (24 h, replicate 1): 85% and 88%; Population Pyknosed Nuclei (%) (24 h, replicate 1): 12% and 10%; Total Cell Count (24 h, replicate 1): 290 and 193; Population Apoptotic (%) (24 h, replicate 2): 75% and 37%; Population Fragmented Nuclei (%) (24 h, replicate 2): 52% and 48%; Population Healthy Nuclei (%) (24 h, replicate 2): 39% and 32%; Population Hoechst High Intensity Objects (%) (24 h, replicate 2): 37% and 36%; Population Membrane Permeable-Phenotype (%) (24 h, replicate 2): 22% and 14%; Population Mitotic Cells (%) (24 h, replicate 2): 25% and 62%; Population Normal (%) (24 h, replicate 2): 62% and 63%; Population Pyknosed Nuclei (%) (24 h, replicate 2): 8% and 18%; Total Cell Count (24 h, replicate 2): 74 and 68 |
| COc1ccc(Oc2cc(NCCC(F)(F)F)c3ncc(-c4ccc(C(=O)NC5CC5)c(C)c4)n3n2)c(F)c1F [BAY-1217389] | 63% and 54% | 28% and 27% | 48% and 59% | 18% and 14% | 18% and 15% | 36% and 45% | 81% and 85% | 23% and 12% | 203 and 339 | 65% and 22% | 35% and 55% | 33% and 28% | 23% and 34% | 20% | 34% and 18% | 76% and 65% | 30% and 16% | 38% and 50% | 170 and 86 | 77% and 48% | Population Tubulin-Different-Phenotype (%) (12 h, replicate 1): 45% and 31%; Population Mitotic Cells (%) (12 h, replicate 2): 35% and 77%; Population Fragmented Nuclei (%) (24 h, replicate 1): 30% and 23%; Population Healthy Nuclei (%) (24 h, replicate 1): 41% and 63%; Population Hoechst High Intensity Objects (%) (24 h, replicate 1): 15% and 13%; Population Membrane Permeable-Phenotype (%) (24 h, replicate 1): 12% and 8%; Population Mitotic Cells (%) (24 h, replicate 1): 22% and 51%; Population Normal (%) (24 h, replicate 1): 84% and 86%; Population Pyknosed Nuclei (%) (24 h, replicate 1): 27% and 13%; Population Tubulin-Different-Phenotype (%) (24 h, replicate 1): 59% and 27%; Total Cell Count (24 h, replicate 1): 211 and 319; Population Fragmented Nuclei (%) (24 h, replicate 2): 54% and 47%; Population Healthy Nuclei (%) (24 h, replicate 2): 20% and 36%; Population Hoechst High Intensity Objects (%) (24 h, replicate 2): 19% and 30%; Population Membrane Permeable-Phenotype (%) (24 h, replicate 2): 18% and 19%; Population Mitochondria Different-Phenotype (%) (24 h, replicate 2): 18% and 23%; Population Mitotic Cells (%) (24 h, replicate 2): 32% and 88%; Population Normal (%) (24 h, replicate 2): 80% and 69%; Population Pyknosed Nuclei (%) (24 h, replicate 2): 24% and 15%; Population Tubulin-Different-Phenotype (%) (24 h, replicate 2): 29% and 52% |
